Here are results for 19 compounds from ChEMBL document CHEMBL1143979, “1-, 3- and 8-substituted-9-deazaxanthines as potent and selective antagonists at the human A2B adenosine receptor” (Bioorg Med Chem, 2008).

Test [1] deals with T1, Adenosine receptor A2b (Homo sapiens, UniProt P29275).
T1 sequence (P29275 whole entry): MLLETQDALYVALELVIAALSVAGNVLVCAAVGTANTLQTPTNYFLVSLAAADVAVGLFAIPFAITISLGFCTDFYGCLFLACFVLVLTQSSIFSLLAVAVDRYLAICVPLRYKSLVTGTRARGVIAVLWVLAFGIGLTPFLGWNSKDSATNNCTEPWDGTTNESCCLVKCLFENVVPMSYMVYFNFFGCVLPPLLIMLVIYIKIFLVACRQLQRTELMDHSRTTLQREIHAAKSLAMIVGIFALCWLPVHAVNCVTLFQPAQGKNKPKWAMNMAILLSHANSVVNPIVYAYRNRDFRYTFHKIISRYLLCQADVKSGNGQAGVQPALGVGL
Briefly: Displacement of [3H]DPCPX from human adenosine A2B receptor expressed in HEK293 cells. It is filed as cell-based. In general terms: In a radioligand displacement assay an active substance lowers the binding of a labelled ligand.

In test [2] the target is T2, Adenosine receptor A2a (Homo sapiens, UniProt P29274). The test is described as follows: Displacement of [3H]ZM-241385 from human adenosine A2A receptor expressed in CHO cells at 1 uM. The class given is cell-based. In a few lines:
(§1)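 Competition binding at cloned human receptors: [3H]DPCPX for A1 and A2B, [3H]ZM241385 for A2A, [3H]NECA for A3. Screening compounds are reported as % radioligand displacement at one concentration. SEM below 10%.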

The target of test [3] is T2, Adenosine receptor A2a. Briefly: Displacement of [3H]ZM-241385 from human adenosine A2A receptor expressed in CHO cells. The class given is cell-based. In a few lines: as §1
Test [4] is filed under the species Homo sapiens. The test is described as follows: Selectivity index, ratio for human adenosine A2A receptor to human adenosine A2B receptor.

T2 sequence (P29274 whole entry): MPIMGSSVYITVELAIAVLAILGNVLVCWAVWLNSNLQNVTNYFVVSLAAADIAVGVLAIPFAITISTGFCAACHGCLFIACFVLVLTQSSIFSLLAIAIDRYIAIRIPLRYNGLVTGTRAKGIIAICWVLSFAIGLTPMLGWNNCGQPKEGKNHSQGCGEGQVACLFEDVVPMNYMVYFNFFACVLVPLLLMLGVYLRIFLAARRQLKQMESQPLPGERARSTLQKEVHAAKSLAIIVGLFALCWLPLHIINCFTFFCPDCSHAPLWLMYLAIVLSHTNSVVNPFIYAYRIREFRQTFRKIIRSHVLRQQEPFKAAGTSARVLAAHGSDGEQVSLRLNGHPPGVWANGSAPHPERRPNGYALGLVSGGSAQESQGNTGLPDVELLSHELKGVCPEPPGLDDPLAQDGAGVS

With `COc1cc(OCC(=O)N2CCN(c3ccc(Cl)cc3)CC2)ccc1-c1cc2c([nH]1)c(=O)n(C)c(=O)n2C`, the Ki in test [1] (read-out: Log Ki (converted)) is 479 nM. For the same compound, the Activity in test [2] was determined as 4%.

Regarding `COc1cc(OCC(=O)N2CCC(c3ccccc3)CC2)ccc1-c1cc2c([nH]1)c(=O)n(C)c(=O)n2C`, the inhibitory constant (Ki) in test [1] (read-out: Log Ki (converted)) was 891 nM. The compound also returned an Activity in test [2] of 3%.

Regarding `Cn1c(=O)c2[nH]c(-c3ccc(OCC(=O)N4CCC(c5ccccc5)(c5ccccc5)CC4)cc3)cc2n(C)c1=O`, the Ki in test [1] (read-out: Log Ki (converted)) was 9.55 nM. Further, the Activity in test [2] was 28%.

On to `Cn1c(=O)c2[nH]c(-c3ccc(OCC(=O)N4CCN(c5c(Cl)cncc5Cl)CC4)cc3)cc2n(C)c1=O`, for which, in test [1] (read-out: Log Ki (converted)), the inhibitory constant (Ki) is 7.08 nM. In test [2], this compound gave an Activity of 21%.

For the compound `CCCn1c(=O)c2[nH]c(-c3ccc(OCC(=O)N4CCN(Cc5ccccc5)CC4)cc3)cc2n(CCC)c1=O`, the inhibition constant (Ki) in test [3] is 257 nM; in test [1] (read-out: Log Ki (converted)), 6.17 nM. In addition, in test [4], the Ratio was found to be 41.7.

Regarding `Cn1c(=O)c2[nH]c(-c3ccc(OCC(=O)N4CCN(c5ccc(O)cc5)CC4)cc3)cc2n(C)c1=O`, the Ki in test [3] is 617 nM; in test [1] (read-out: Log Ki (converted)), 27.5 nM. The Ratio in test [4] stood at 22.

With `Cn1c(=O)c2[nH]c(-c3ccc(OCC(=O)N4CCC(O)(c5ccc(Cl)cc5)CC4)cc3)cc2n(C)c1=O`, the Ki in test [3] is 324 nM; in test [1] (read-out: Log Ki (converted)), 2.88 nM. In test [4], the Ratio amounted to 112.

Turning to `CCCn1c(=O)c2[nH]c(-c3ccc(OCC(=O)N4CCN(C(c5ccccc5)c5ccccc5)CC4)cc3)cc2n(CCC)c1=O`, the values for the Ki in test [3] and in test [1] (read-out: Log Ki (converted)) were 1580 nM and 51.3 nM, respectively. The Ratio in test [4] was determined as 30.9.

Consider `CCCn1c(=O)n(C)c(=O)c2[nH]c(-c3ccc(OCC(=O)N4CCN(c5nc6ccc(Cl)cc6s5)CC4)cc3)cc21`, for which the figures for the Ki in test [3] and in test [1] (read-out: Log Ki (converted)) were 631 nM and 5.75 nM, respectively. In addition, in test [4], the Ratio stood at 106.

`CCCn1c(=O)c2[nH]c(-c3ccc(OCC(=O)N4CCN(c5c(Cl)cncc5Cl)CC4)cc3)cc2n(CCC)c1=O`: the figures for the Ki in test [3] and in test [1] (read-out: Log Ki (converted)) were 74.1 nM and 7.59 nM, respectively. Moreover, the Ratio in test [4] worked out at 9.8.

In the case of `COc1ccc(N2CCN(C(=O)COc3ccc(-c4cc5c([nH]4)c(=O)n(C)c(=O)n5C)cc3)CC2)cc1`, the Ki in test [3] is 170 nM; in test [1] (read-out: Log Ki (converted)), 13.2 nM. The Ratio in test [4] turned out to be 12.9.

As for `Cn1c(=O)c2[nH]c(-c3ccc(OCC(=O)N4CCN(c5ncccn5)CC4)cc3)cc2n(C)c1=O`, the figures for the Ki in test [3] and in test [1] (read-out: Log Ki (converted)) were 417 nM and 13.5 nM, respectively. Besides, the Ratio in test [4] is 30.9.

On to `CCCn1c(=O)n(C)c(=O)c2[nH]c(-c3ccc(OCC(=O)N4CCN(c5c(Cl)cncc5Cl)CC4)cc3)cc21`, for which the results for the Ki in test [3] and in test [1] (read-out: Log Ki (converted)) were 646 nM and 4.27 nM, respectively. Moreover, the Ratio in test [4] came out at 151.

`O=C(COc1ccc(-c2cc3c([nH]2)c(=O)n(CC2CC2)c(=O)n3CC2CC2)cc1)N1CCc2ccccc2C1`: the Ki is 240 nM in test [3] and 9.55 nM in test [1] (read-out: Log Ki (converted)). Moreover, the Ratio in test [4] is 25.

With `CCCn1c(=O)c2[nH]c(-c3ccc(OCC(=O)N4CCc5ccccc5C4)cc3)cc2n(CCC)c1=O`, the Ki in test [3] is 93.3 nM; in test [1] (read-out: Log Ki (converted)) it was 2.29 nM. Moreover, the Ratio in test [4] stood at 40.7.

As to `Cn1c(=O)c2[nH]c(-c3ccc(OCC(=O)N4CCN(c5ccc(F)cc5)CC4)cc3)cc2n(C)c1=O`, the inhibition constant (Ki) in test [3] was 324 nM; in test [1] (read-out: Log Ki (converted)) it was 9.55 nM. Further, the Ratio in test [4] was 33.8.

Take `CCCn1c(=O)n(C)c(=O)c2[nH]c(-c3ccc(OCC(=O)N4CCC(c5ccccc5)CC4)cc3)cc21`: the inhibitory constant (Ki) was 1020 nM in test [3] and 2.5 nM in test [1] (read-out: Ki). Moreover, in test [4], the Ratio was found to be 398.

As for `CCCn1c(=O)c2[nH]c(-c3ccc(OCC(=O)N4CCN(c5ccccc5)CC4)cc3)cc2n(C)c1=O`, the Ki in test [3] is 316 nM; in test [1] (read-out: Log Ki (converted)), 13.2 nM. Also, the Ratio in test [4] turned out to be 24.

On to `CCCn1c(=O)n(C)c(=O)c2[nH]c(-c3ccc(OC(C)(C)C(=O)N4CCN(c5ccccc5)CC4)cc3)cc21`, for which the inhibitory constant (Ki) in test [3] was 562 nM; in test [1] (read-out: Log Ki (converted)), 4.17 nM. Further, the Ratio in test [4] turned out to be 135.

By Ki is commonly meant the dissociation constant of the complex between target and ligand, obtained from inhibition or displacement.
